Source: ChEMBL document CHEMBL1255494, “In vivo comparison of the pharmacodynamic targets for echinocandin drugs against Candida species” (Antimicrob Agents Chemother, 2010)
≈ marks a conversion by molar mass, not a printed value. *1 amine or outer side, *2 acyl side, *3 side chain or, on linkers, in order; H or OH if unused. Where a SMILES comes first, the peptide text is derived from it. Bridges are numbered along the chain shown (N, C = ends). [ ]: non-standard residue; d: D form. The star is where a group is joined. hTyr(3S-OH,4S-OH,3'-OSO3H) = N[C@H](C(=O)O)[C@H](O)[C@@H](O)c1ccc(O)c(OS(=O)(=O)O)c1; Orn(4R-OH,5R-OH) = O=C([C@H](C[C@@H](O)[C@@H](O)N[*:3])N[*:1])[*:2]; Pro(3S-OH,4S-Me) = C[C@H]1CN[C@H](C(=O)O)[C@H]1O; X1 = CCCCCOc1ccc(-c2cc(-c3ccc(C(=O)*)cc3)no2)cc1; Gln(3R-OH) = NC(=O)C[C@@H](O)[C@H](N)C(=O)O; Hyp = O=C(O)[C@@H]1C[C@@H](O)CN1

Assays:
[1] = Ratio of fAUC (0 to 24 hrs) in Candida albicans infected neutropenic ICR Swiss mouse to MIC for Candida albicans at 1 log kill dose after 24 hrs; type: functional
[2] = tested on: Nakaseomyces glabratus; test: Antifungal activity against Candida glabrata 32930 after 24 hrs; type: functional; details: Nakaseomyces glabratus, 32930, 24 h
Method in brief: (§1)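 Broth microdilution per CLSI M27-A3 in RPMI 1640; inoculum 0.5 × 10³ to 2.5 × 10³ cells/ml, 35°C. […] Three separate occasions in duplicate, mean reported; C. krusei ATCC 6258 and C. parapsilosis ATCC 22019 as daily QC.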

[3] = tested on: Nakaseomyces glabratus; test: Antifungal activity against Candida glabrata 34341 after 24 hrs; type: functional; details: Nakaseomyces glabratus, 34341, 24 h
Method in brief: (§2)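 MICs by CLSI M27-A3 broth dilution in RPMI 1640, inoculum 0.5 × 10³ to 2.5 × 10³ cells/ml, 35°C. Read visually at 24 h as the lowest concentration giving ≥50% growth reduction versus control. Run on three occasions in duplicate and reported as the mean. C. krusei ATCC 6258 and C. parapsilosis ATCC 22019 served as QC strains.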

[4] = Ratio of fAUC (0 to 24 hrs) in Candida parapsilosis infected neutropenic ICR Swiss mouse to MIC for Candida parapsilosis at static dose after 24 hrs; type: functional
[5] = tested on: Candida parapsilosis; test: Antifungal activity against Candida parapsilosis 20423.078 after 24 hrs; type: functional; details: Lodderomyces parapsilosis, 20423.078, 24 h; method in brief: as §2
[6] = tested on: Candida albicans; test: Antifungal activity against Candida albicans K1 after 24 hrs; type: functional; details: K1, 24 h; method in brief: as §1
[7] = tested on: Candida albicans; test: Antifungal activity against Candida albicans 580 after 24 hrs; type: functional; details: Candida albicans, 580, 24 h; method in brief: as §1
[8] = Ratio of AUC (0 to 24 hrs) in Candida glabrata infected neutropenic ICR Swiss mouse to MIC for Candida glabrata at 1 log kill dose after 24 hrs; type: functional
Method in brief: (§3)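 Neutropenic mice were infected iv and treated 2 h later. Four to six ip dose levels (0.078–160 mg/kg) were given every 24 h for 4 days, 3 mice per regimen. Kidney CFU were counted at 96 h. A sigmoid dose-effect model gave the static and 1-log-kill doses relative to burden at therapy start.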

[9] = tested on: Candida albicans; test: Antifungal activity against Candida albicans 570 after 24 hrs; type: functional; details: Candida albicans, 570, 24 h; method in brief: as §2
[10] = tested on: Candida parapsilosis; test: Antifungal activity against Candida parapsilosis 20489.085 after 24 hrs; type: functional; details: Lodderomyces parapsilosis, 20489.085, 24 h; method in brief: as §1
[11] = tested on: Nakaseomyces glabratus; test: Antifungal activity against Candida glabrata 5376 after 24 hrs; type: functional; details: Nakaseomyces glabratus, 5376, 24 h; method in brief: as §1
[12] = tested on: Nakaseomyces glabratus; test: Fungistatic activity against Candida glabrata infected in neutropenic ICR Swiss mouse after 24 hrs; type: functional
Method in brief: (§4)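 Female ICR Swiss mice, neutropenic via cyclophosphamide s.c. (150 mg/kg day −4, 100 mg/kg day −1 and day +2), infected by tail-vein injection of clinical isolates 2 h before therapy. Intraperitoneal dosing every 24 h for 4 days, 4–6 dose levels from 0.078 to 160 mg/kg, 3 mice per regimen. Kidney CFU counted at 96 h. Sigmoid dose-effect fit gives static dose and 1 log kill dose relative to burden at start of therapy.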

[13] = tested on: Candida parapsilosis; test: Antifungal activity against Candida parapsilosis 20511.092 after 24 hrs; type: functional; details: Lodderomyces parapsilosis, 20511.092, 24 h; method in brief: as §2
[14] = AUC (0 to 24 hrs) in Candida albicans infected neutropenic ICR Swiss mouse at 5 mg/kg, ip; type: ADME, organism-based; parameters: time < 24 hr, dose 5 mg/kg, route intraperitoneal; details: plasma
Method in brief: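 Neutropenic female ICR Swiss mice (cyclophosphamide sc at 150 mg/kg on day −4, 100 mg/kg on day −1 and day +2) infected iv via tail vein with Candida; single ip doses of 5, 20 or 80 mg/kg. Serum drawn from 3 mice per time point at eight time points and assayed by microbiologic assay (C. albicans K1) or […]. Noncompartmental analysis; AUC by trapezoidal rule.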

[15] = Ratio of fAUC (0 to 24 hrs) in Candida glabrata infected neutropenic ICR Swiss mouse to MIC for Candida glabrata at 1 log kill dose after 24 hrs; type: functional
[16] = Ratio of fAUC (0 to 24 hrs) in Candida parapsilosis infected neutropenic ICR Swiss mouse to MIC for Candida parapsilosis at 1 log kill dose after 24 hrs; type: functional
[17] = tested on: Nakaseomyces glabratus; test: Antifungal activity against Candida glabrata 5592 after 24 hrs; type: functional; details: Nakaseomyces glabratus, 5592, 24 h; method in brief: as §1
[18] = Ratio of AUC (0 to 24 hrs) in Candida parapsilosis infected neutropenic ICR Swiss mouse to MIC for Candida parapsilosis at static dose after 24 hrs; type: functional; method in brief: as §3
[19] = tested on: Candida parapsilosis; test: Antifungal activity against Candida parapsilosis 20562.03 after 24 hrs; type: functional; details: Lodderomyces parapsilosis, 20562.03, 24 h; method in brief: as §2
[20] = tested on: Candida parapsilosis; test: Antifungal activity against Candida parapsilosis infected in ICR Swiss mouse; type: functional; method in brief: as §4
[21] = tested on: Candida metapsilosis; test: Antifungal activity against Candida metapsilosis 20463.02 after 24 hrs; type: functional; details: Lodderomyces metapsilosis, 20463.02, 24 h; method in brief: as §2
[22] = tested on: Candida albicans; test: Fungistatic activity against Candida albicans infected in neutropenic ICR Swiss mouse after 24 hrs; type: functional; method in brief: as §4
[23] = Ratio of fAUC (0 to 24 hrs) in Candida glabrata infected neutropenic ICR Swiss mouse to MIC for Candida glabrata at static dose after 24 hrs; type: functional
[24] = tested on: Candida parapsilosis; test: Antifungal activity against Candida parapsilosis 20450.096 after 24 hrs; type: functional; details: Lodderomyces parapsilosis, 20450.096, 24 h; method in brief: as §2
[25] = tested on: Candida parapsilosis; test: Antifungal activity against Candida parapsilosis 20477.048 after 24 hrs; type: functional; details: Lodderomyces parapsilosis, 20477.048, 24 h; method in brief: as §2
[26] = Ratio of AUC (0 to 24 hrs) in Candida albicans infected neutropenic ICR Swiss mouse to MIC for Candida albicans at static dose after 24 hrs; type: functional; method in brief: as §3
[27] = tested on: Nakaseomyces glabratus; test: Antifungal activity against Candida glabrata 33616 after 24 hrs; type: functional; details: Nakaseomyces glabratus, 33616, 24 h; method in brief: as §2
[28] = tested on: Nakaseomyces glabratus; test: Antifungal activity against Candida glabrata infected in neutropenic ICR Swiss mouse assessed log reduction in bacterial count […]; type: functional; method in brief: as §4
[29] = tested on: Candida orthopsilosis; test: Antifungal activity against Candida orthopsilosis 20577.055 after 24 hrs; type: functional; details: Lodderomyces orthopsilosis, 20577.055, 24 h; method in brief: as §2
[30] = tested on: Nakaseomyces glabratus; test: Antifungal activity against Candida glabrata 37661 after 24 hrs; type: functional; details: Nakaseomyces glabratus, 37661, 24 h; method in brief: as §2
[31] = tested on: Nakaseomyces glabratus; test: Antifungal activity against Candida glabrata 513 after 24 hrs; type: functional; details: Nakaseomyces glabratus, 513, 24 h; method in brief: as §1
[32] = tested on: Candida albicans; test: Antifungal activity against Candida albicans infected in ICR Swiss mouse assessed as log reduction in bacterial count […]; type: functional; method in brief: as §4
[33] = Ratio of AUC (0 to 24 hrs) in Candida glabrata infected neutropenic ICR Swiss mouse to MIC for Candida glabrata at static dose after 24 hrs; type: functional; method in brief: as §3
[34] = tested on: Mus musculus; test: Protein binding in Candida albicans infected neutropenic ICR Swiss mouse at 80 mg/kg, ip; type: ADME, organism-based; parameters: dose 80 mg/kg, route intraperitoneal; details: in vivo
[35] = tested on: Nakaseomyces glabratus; test: Antifungal activity against Candida glabrata infected in ICR Swiss mouse; type: functional; method in brief: as §4
[36] = tested on: Candida parapsilosis; test: Antifungal activity against Candida parapsilosis 20423.072 after 24 hrs; type: functional; details: Lodderomyces parapsilosis, 20423.072, 24 h; method in brief: as §2
[37] = tested on: Candida parapsilosis; test: Antifungal activity against Candida parapsilosis 20385.079 after 24 hrs; type: functional; details: Lodderomyces parapsilosis, 20385.079, 24 h; method in brief: as §2

Compound `CCCCCOc1ccc(-c2cc(-c3ccc(C(=O)N[C@H]4C[C@@H](O)[C@@H](O)NC(=O)[C@@H]5[C@@H](O)[C@@H](C)CN5C(=O)[C@H]([C@H](O)CC(N)=O)NC(=O)[C@H]([C@H](O)[C@@H](O)c5ccc(O)c(OS(=O)(=O)O)c5)NC(=O)[C@@H]5C[C@@H](O)CN5C(=O)[C@H]([C@@H](C)O)NC4=O)cc3)no2)cc1` [MICAFUNGIN] (X1-[Orn(4R-OH,5R-OH)]T[Hyp][hTyr(3S-OH,4S-OH,3'-OSO3H)][Gln(3R-OH)][Pro(3S-OH,4S-Me)]; lactam 1-C) has a Ratio [1] of 25.2, an MIC [2] of 0.008 µg/mL (≈ 0.0063 µM) and an MIC [3] of 0.06 µg/mL (≈ 0.0472 µM). It also gave a Ratio [4] of 4.95, an MIC [5] of 0.5 µg/mL (≈ 0.394 µM) and an MIC [6] of 0.016 µg/mL (≈ 0.0126 µM). It also gave an MIC [7] of 0.008 µg/mL (≈ 0.0063 µM), a Ratio [8] of 3778 and an MIC [9] of 0.02 µg/mL (≈ 0.0157 µM). It also gave an MIC [10] of 0.12 µg/mL (≈ 0.0945 µM), an MIC [11] of 0.008 µg/mL (≈ 0.0063 µM) and an Activity [12] of 2.47 mg/kg. It also gave an MIC [13] of 0.25 µg/mL (≈ 0.197 µM), an AUC(0-t) at 24 h [14] of 138 µg·h/mL and a Ratio [15] of 9.45. It also gave a Ratio [16] of 7.73, an MIC [17] of 0.016 µg/mL (≈ 0.0126 µM) and a Ratio [18] of 1981. It also gave an MIC [19] of 0.5 µg/mL (≈ 0.394 µM), an Emax [20] of 4.8 log10 CFU/kidneys and an ED50 ([20]; Lodderomyces parapsilosis) of 2.6 mg/kg. The MIC [21] was 0.12 µg/mL (≈ 0.0945 µM), the Activity [22] was 2.79 mg/kg and the Ratio [23] was 3.9. For the same compound, the MIC [24] was 0.25 µg/mL (≈ 0.197 µM), the MIC [25] was 0.5 µg/mL (≈ 0.394 µM) and the Ratio [26] was 5299. It also gave an MIC [27] of 0.25 µg/mL (≈ 0.197 µM), an Activity [28] of 5.88 mg/kg and an MIC [29] of 0.25 µg/mL (≈ 0.197 µM). It also gave an MIC [30] of 0.25 µg/mL (≈ 0.197 µM), an MIC [31] of 0.016 µg/mL (≈ 0.0126 µM) and an Activity [32] of 5.63 mg/kg. It also gave a Ratio [33] of 1542, an Activity [34] of 99.75% and an Emax [35] of 5.4 log10 CFU/kidneys. It also gave an ED50 ([35]; Nakaseomyces glabratus) of 3 mg/kg, an MIC [36] of 0.25 µg/mL (≈ 0.197 µM) and an MIC [37] of 0.5 µg/mL (≈ 0.394 µM).
